# Test results: ChEMBL document CHEMBL4229344 (Eur J Med Chem, 2018)
# Tests used:
# [1] = target: Glycogen synthase kinase-3 beta (Homo sapiens) (UniProt P49841); assay: Binding affinity to wild-type human full length GSK3B (M1 to T433 residues) expressed in mammalian expression system assessed as residual binding level at 1 uM by Kinomescan method relative to control
# Outline: (§1)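 KINOMEscan competition binding against 468 purified kinases/mutants, test compound at 1 µM; residual binding relative to control.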
# [2] = target: Mitogen-activated protein kinase kinase kinase kinase 1 (Homo sapiens) (UniProt Q92918); assay: Binding affinity to wild-type human full length HPK1 (M1 to R799 residues) expressed in bacterial expression system assessed as residual binding level at 1 uM by Kinomescan method relative to control; outline: as §1
# [3] = target: Serine/threonine-protein kinase MAK (Homo sapiens) (UniProt P20794); assay: Binding affinity to wild-type human partial length MAK (M1 to P314 residues) expressed in bacterial expression system assessed as residual binding level at 1 uM by Kinomescan method relative to control
# Outline: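 Kinome-wide competition binding screen against a panel of 468 purified kinases/mutants, with the test compound at a single concentration of 1 μM. Read-out is the relative binding activity of each kinase in the presence of compound.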
# [4] = Tmax in Sprague-Dawley rat at 10 mg/kg, po; assay type: ADME, organism-based; settings: in vivo
# Outline: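 Male Sprague-Dawley rats, 6–8 weeks old and fasted overnight, dosed IV at 1 mg/kg or PO at 10 mg/kg. Formulation was 5% DMSO/40% PEG400/55% saline (1 mg/mL). Jugular blood collected on heparin from 1 min to 8 h (IV) or 5 min to 24 h (PO). Plasma separated by centrifugation at 2–8 °C and stored at −80 °C.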
# [5] = target: Mitogen-activated protein kinase kinase kinase kinase 2 (Homo sapiens) (UniProt Q12851); assay: Binding affinity to wild-type human partial length MAP4K2 (M1 to G318 residues) expressed in mammalian expression system assessed as residual binding level at 1 uM by Kinomescan method relative to control
# [6] = test system: EOL1; assay: Antitumor activity against human EOL-1 cells xenografted in nu/nu mouse assessed as tumor growth inhibition at 50 mg/kg/day, ip; assay type: functional; settings: read-out: TGI
# Outline: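 Female nu/nu mice (6 weeks) given subcutaneous right-flank injection of 5 million EOL-1 cells in PBS/Matrigel 1:1. At 200–400 mm3 tumors, randomized to groups of 6 and dosed daily i.p. for 14 days at 25, 50 or 100 mg/kg/d in 0.5% methylcellulose/0.4% Tween80. Tumor volume = W²×L/2, measured daily.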
# [7] = Apparent clearance in Sprague-Dawley rat at 10 mg/kg, po; assay type: ADME, organism-based; settings: in vivo, read-out: CL(app) (converted)
# [8] = target: Serine/threonine-protein kinase PknB (Mycobacterium tuberculosis) (UniProt P9WI81); assay: Binding affinity to wild-type Mycobacterium tuberculosis H37Rv ATCC 25618 partial length PKNB (M1 to G279 residues) expressed in mammalian expression system assessed as residual binding level at 1 uM by Kinomescan method relative to control
# Outline: (§2)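 Single-concentration (1 μM) competition-binding screen run by KINOMEscan against a panel of 468 purified kinases and mutants. The read-out is the relative binding activity of the test compound to each kinase.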
# [9] = target: Calcium/calmodulin-dependent protein kinase type 1 (Homo sapiens) (UniProt Q14012); assay: Binding affinity to wild-type human full length CAMK1 (M1 to L370 residues) expressed in bacterial expression system assessed as residual binding level at 1 uM by Kinomescan method relative to control; outline: as §2
# [10] = target: Interleukin-1 receptor-associated kinase 4 (Homo sapiens) (UniProt Q9NWZ3); assay: Binding affinity to wild-type human partial length IRAK4 (M1 to S460 residues) expressed in mammalian expression system assessed as residual binding level at 1 uM by Kinomescan method relative to control
# [11] = target: STE20/SPS1-related proline-alanine-rich protein kinase (Homo sapiens) (UniProt Q9UEW8); assay: Binding affinity to wild-type human partial length STK39 (P43 to I357 residues) expressed in mammalian expression system assessed as residual binding level at 1 uM by Kinomescan method relative to control
# [12] = test system: Tyrosine-protein kinase ABL1 (Homo sapiens), P00519 [T315I]; assay: Binding affinity to human phosphorylated ABL1 T315I mutant (S229 to K512 residues) expressed in mammalian expression system assessed as residual binding level at 1 uM by Kinomescan method relative to control; outline: as §2
# [13] = species: Homo sapiens; assay: Selectivity index, ratio of GI50 for TEL-fused PDGFRbeta (unknown origin) expressed in mouse BA/F3 cells to GI50 for TEL-fused PDGFRalpha (unknown origin) expressed in mouse BA/F3 cells; assay type: cell-based
# Outline: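 Parental BaF3 or IL-3-independent TEL-kinase BaF3 lines, made by retroviral infection and puromycin selection, grown in RPMI 1640 with 10% FBS. Cells seeded at 1–3 × 10^4 cells/mL with serial compound concentrations for 72 h. Viability read by CellTiter-Glo luminescence or CCK-8 absorbance at 450/655 nm and normalised to DMSO. GI50 obtained by triplicate testing with linear regression. Selectivity is the ratio of the two GI50 values.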
# [14] = target: Ephrin type-B receptor 6 (Homo sapiens) (UniProt O15197); assay: Binding affinity to wild-type human partial length EPHB6 (Q634 to P948 residues) expressed in mammalian expression system assessed as residual binding level at 1 uM by Kinomescan method relative to control
# [15] = target: Wee1-like protein kinase (Homo sapiens) (UniProt P30291); assay: Binding affinity to wild-type human partial length WEE1 (M291 to K575 residues) expressed in bacterial expression system assessed as residual binding level at 1 uM by Kinomescan method relative to control
# Outline: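 KINOMEscan competition binding against a panel of 468 purified kinases/mutants, compound tested at 1 μM; readout is relative binding activity versus control.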
# [16] = target: Testis-specific serine/threonine-protein kinase 1 (Homo sapiens) (UniProt Q9BXA7); assay: Binding affinity to wild-type human full length TSSK1B (M1 to Q367 residues) expressed in bacterial expression system assessed as residual binding level at 1 uM by Kinomescan method relative to control
# Outline: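 Single-concentration KINOMEscan (DiscoverX) binding screen at 1 μM against a panel of 468 purified kinases and mutants. The read-out is binding relative to control.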
# [17] = target: Epidermal growth factor receptor (Homo sapiens) (UniProt P00533); assay: Binding affinity to human partial length EGFR S752-I759del mutant expressed in bacterial expression system assessed as residual binding level at 1 uM by Kinomescan method relative to control
# Outline: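 Kinome-wide single-concentration binding screen (KINOMEscan) at 1 μM against a panel of 468 purified kinases and mutants. Read-out is relative binding of each kinase compared with control. Selectivity across the panel was summarised as an S(10) score.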
# [18] = target: Leucine-rich repeat serine/threonine-protein kinase 2 (Homo sapiens) (UniProt Q5S007); assay: Binding affinity to wild-type human partial length LRRK2 (H970 to E2527 residues) expressed in mammalian expression system assessed as residual binding level at 1 uM by Kinomescan method relative to control
# Interleukin-1 receptor-associated kinase 4 (Homo sapiens), sequence (Q9NWZ3 whole entry, the tested form may be a part): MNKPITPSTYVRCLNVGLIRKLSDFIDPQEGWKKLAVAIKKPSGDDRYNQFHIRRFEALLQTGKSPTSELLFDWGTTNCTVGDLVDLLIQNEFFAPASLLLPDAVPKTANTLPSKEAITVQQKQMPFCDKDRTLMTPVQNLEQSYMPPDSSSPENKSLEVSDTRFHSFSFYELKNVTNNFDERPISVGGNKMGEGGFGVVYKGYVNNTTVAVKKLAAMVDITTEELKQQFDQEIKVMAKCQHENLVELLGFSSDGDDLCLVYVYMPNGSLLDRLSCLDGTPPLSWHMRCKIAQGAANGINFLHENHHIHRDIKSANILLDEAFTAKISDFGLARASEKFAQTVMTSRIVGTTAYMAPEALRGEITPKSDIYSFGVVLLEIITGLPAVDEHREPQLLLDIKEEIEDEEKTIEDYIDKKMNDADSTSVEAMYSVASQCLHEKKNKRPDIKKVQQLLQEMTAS
# Epidermal growth factor receptor (Homo sapiens), sequence (P00533 whole entry): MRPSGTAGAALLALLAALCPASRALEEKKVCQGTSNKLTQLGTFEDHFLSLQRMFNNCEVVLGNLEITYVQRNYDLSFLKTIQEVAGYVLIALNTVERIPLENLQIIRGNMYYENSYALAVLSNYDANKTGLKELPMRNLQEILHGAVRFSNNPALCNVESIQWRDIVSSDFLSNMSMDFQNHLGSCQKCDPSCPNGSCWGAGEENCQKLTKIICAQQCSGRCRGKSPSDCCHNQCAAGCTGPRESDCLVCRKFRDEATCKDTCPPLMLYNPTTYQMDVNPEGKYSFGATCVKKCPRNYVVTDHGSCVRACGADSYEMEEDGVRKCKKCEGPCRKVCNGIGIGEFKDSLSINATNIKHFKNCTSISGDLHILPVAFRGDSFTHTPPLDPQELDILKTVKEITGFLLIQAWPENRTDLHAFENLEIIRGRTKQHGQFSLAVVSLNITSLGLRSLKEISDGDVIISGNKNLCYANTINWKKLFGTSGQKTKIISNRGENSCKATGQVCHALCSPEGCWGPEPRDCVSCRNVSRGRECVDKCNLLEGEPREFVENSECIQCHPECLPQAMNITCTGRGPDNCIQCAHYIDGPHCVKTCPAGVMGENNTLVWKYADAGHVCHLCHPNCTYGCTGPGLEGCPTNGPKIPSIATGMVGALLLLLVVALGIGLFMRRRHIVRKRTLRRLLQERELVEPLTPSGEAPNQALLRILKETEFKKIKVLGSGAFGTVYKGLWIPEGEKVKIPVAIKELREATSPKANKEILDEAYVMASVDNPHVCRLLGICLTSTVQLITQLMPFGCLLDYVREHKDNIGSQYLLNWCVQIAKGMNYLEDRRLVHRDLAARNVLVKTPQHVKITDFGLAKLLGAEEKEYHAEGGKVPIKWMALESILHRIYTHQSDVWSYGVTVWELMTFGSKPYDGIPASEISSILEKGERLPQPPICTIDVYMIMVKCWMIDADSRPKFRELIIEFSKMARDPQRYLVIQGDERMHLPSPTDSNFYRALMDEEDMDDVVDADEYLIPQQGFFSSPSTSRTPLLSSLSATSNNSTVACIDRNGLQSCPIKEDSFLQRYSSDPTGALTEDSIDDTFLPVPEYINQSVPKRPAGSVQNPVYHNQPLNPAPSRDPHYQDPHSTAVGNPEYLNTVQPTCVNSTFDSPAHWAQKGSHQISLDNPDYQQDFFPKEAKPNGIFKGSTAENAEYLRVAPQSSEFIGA
# Mitogen-activated protein kinase kinase kinase kinase 2 (Homo sapiens), sequence (Q12851 whole entry, the tested form may be a part): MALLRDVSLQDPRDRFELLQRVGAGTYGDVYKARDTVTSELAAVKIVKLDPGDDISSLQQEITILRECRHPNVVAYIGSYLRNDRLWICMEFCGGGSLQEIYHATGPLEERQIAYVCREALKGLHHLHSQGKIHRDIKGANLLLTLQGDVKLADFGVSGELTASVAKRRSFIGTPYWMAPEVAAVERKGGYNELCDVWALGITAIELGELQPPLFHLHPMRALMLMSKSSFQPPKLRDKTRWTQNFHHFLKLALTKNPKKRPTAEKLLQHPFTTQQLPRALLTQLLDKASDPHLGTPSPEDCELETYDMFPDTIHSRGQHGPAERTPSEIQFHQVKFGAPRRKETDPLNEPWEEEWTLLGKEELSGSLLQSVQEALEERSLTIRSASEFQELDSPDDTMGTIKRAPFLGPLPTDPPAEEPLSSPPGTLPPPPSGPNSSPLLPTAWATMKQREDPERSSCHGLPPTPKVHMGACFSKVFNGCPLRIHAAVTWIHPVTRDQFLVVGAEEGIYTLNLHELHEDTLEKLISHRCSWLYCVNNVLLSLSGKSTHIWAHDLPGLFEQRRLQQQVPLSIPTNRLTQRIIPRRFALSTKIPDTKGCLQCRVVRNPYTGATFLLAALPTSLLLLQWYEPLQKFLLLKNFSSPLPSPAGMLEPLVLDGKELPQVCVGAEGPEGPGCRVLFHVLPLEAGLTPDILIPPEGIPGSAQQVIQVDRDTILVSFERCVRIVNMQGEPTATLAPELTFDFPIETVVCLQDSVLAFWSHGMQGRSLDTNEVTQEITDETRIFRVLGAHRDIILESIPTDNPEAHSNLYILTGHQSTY
# Calcium/calmodulin-dependent protein kinase type 1 (Homo sapiens), sequence (Q14012 whole entry, looked up, the tested form may be a part): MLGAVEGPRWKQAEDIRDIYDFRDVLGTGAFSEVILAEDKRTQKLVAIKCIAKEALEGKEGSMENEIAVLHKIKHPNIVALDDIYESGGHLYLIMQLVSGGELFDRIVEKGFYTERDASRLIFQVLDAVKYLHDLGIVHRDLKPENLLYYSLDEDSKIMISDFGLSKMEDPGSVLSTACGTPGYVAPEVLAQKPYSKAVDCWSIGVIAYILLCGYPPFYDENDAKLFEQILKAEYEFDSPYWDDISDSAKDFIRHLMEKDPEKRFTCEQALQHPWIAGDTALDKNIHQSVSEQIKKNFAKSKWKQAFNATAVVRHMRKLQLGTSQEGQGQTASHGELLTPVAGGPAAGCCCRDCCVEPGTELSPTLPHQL
# Testis-specific serine/threonine-protein kinase 1 (Homo sapiens), sequence (Q9BXA7 whole entry, the tested form may be a part): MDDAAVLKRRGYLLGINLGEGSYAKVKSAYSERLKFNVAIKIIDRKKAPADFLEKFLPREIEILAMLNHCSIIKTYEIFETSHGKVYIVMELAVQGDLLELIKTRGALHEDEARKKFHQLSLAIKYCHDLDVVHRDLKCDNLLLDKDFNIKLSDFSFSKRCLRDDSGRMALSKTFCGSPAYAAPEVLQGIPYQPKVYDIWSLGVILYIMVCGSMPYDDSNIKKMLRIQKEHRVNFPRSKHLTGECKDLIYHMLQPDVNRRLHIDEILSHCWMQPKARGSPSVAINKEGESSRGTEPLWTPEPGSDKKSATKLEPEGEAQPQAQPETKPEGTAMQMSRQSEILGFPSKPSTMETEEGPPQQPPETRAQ
# Serine/threonine-protein kinase PknB (Mycobacterium tuberculosis), sequence (P9WI81 whole entry, the tested form may be a part): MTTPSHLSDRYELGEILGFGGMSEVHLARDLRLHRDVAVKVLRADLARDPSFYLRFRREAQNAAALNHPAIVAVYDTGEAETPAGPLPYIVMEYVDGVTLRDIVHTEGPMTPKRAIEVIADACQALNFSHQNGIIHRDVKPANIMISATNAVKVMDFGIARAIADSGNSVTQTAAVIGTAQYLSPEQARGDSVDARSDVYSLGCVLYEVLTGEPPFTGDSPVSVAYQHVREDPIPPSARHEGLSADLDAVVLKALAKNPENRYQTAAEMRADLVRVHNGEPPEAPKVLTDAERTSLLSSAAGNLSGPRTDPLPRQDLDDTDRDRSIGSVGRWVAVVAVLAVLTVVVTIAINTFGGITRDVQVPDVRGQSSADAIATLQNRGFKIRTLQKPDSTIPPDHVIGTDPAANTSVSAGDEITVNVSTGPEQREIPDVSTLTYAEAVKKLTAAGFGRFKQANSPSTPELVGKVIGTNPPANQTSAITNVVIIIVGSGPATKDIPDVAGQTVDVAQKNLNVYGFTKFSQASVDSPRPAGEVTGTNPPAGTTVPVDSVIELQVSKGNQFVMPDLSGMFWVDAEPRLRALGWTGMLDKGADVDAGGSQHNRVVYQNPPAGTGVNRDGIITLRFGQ
# Wee1-like protein kinase (Homo sapiens), sequence (P30291 whole entry, looked up, the tested form may be a part): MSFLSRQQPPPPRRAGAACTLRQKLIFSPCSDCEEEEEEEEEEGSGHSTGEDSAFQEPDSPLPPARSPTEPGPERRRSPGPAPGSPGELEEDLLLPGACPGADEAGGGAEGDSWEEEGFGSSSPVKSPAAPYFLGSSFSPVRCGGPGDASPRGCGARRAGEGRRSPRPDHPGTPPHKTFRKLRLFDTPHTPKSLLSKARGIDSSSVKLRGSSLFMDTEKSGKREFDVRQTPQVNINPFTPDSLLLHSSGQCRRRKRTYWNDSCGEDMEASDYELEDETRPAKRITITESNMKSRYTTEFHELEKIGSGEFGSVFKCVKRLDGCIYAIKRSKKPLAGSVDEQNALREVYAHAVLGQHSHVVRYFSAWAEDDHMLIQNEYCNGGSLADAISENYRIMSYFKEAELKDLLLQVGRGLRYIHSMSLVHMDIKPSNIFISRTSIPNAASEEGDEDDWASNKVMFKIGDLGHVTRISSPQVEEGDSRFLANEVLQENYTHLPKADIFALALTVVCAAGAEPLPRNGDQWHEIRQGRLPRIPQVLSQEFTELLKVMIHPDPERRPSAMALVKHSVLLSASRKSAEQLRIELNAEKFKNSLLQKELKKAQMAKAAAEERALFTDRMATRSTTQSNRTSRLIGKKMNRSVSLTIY
# Glycogen synthase kinase-3 beta (Homo sapiens), sequence (P49841 whole entry, looked up, the tested form may be a part): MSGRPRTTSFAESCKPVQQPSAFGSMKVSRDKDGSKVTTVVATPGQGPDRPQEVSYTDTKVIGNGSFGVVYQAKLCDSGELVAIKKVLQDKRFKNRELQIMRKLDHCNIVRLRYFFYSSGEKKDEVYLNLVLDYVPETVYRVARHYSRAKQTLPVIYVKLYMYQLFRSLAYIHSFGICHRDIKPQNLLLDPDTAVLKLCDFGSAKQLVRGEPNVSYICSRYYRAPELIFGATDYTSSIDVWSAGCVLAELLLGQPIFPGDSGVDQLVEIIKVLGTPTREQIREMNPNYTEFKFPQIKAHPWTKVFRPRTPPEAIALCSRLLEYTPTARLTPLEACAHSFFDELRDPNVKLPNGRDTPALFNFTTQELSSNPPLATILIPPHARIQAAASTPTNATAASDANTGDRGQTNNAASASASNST
smiles,measurement,setting,value
Cc1ccc(NC(=O)c2ccc(CN(CCN(C)C)C(=O)c3cccnc3)cc2)cc1Nc1nccc(-c2cccnc2)n1,Activity,[1],87%
same,Activity,[2],94%
same,Activity,[3],92%
same,Tmax,[4],1.5 h
same,Activity,[5],100%
same,inhibition in vivo at 50 mg/kg/day,[6],95.4%
same,CL/F,[7],1450 mL/min/kg
same,Activity,[8],99%
same,Activity,[9],81%
same,Activity,[10],100%
same,Activity,[11],90%
same,Activity,[12],100%
same,RatioGI50,[13],85
same,Activity,[14],100%
same,Activity,[15],87%
same,Activity,[16],99%
same,Activity,[17],90%
same,Activity,[18],100%
